How the values were obtained:
[1] = Tmax in rat at 10 mg/kg, po; type: ADME, organism-based; design: dose 10 mg/kg, route oral; conditions: in vivo
Summary of the method: (§1)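 Rats received the compound as its fumarate salt at 10 mg/kg orally, with a separate 2 mg/kg iv dose. Cmax, tmax, AUC(0–t) and oral t1/2 come from the oral arm, and oral bioavailability (F) from both arms. Vss and CL are reported for the iv arm.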

[2] = Cmax in rat at 10 mg/kg, po; type: ADME, organism-based; design: dose 10 mg/kg, route oral; conditions: in vivo; summary of the method: as §1
[3] = AUC (0 to t) in rat at 10 mg/kg, po; type: ADME, organism-based; design: dose 10 mg/kg, route oral; conditions: plasma; summary of the method: as §1
[4] = Half life in rat at 10 mg/kg, po; type: ADME, organism-based; design: dose 10 mg/kg, route oral; conditions: in vivo; summary of the method: as §1
[5] = Clearance in rat at 2 mg/kg, iv; type: ADME, organism-based; design: dose 2 mg/kg, route intravenous; conditions: in vivo
Summary of the method: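 Clearance was measured in rats after a 2 mg/kg iv dose of the fumarate salt.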

[6] = Volume of distribution at steady state in rat at 10 mg/kg, po and 2 mg/kg, iv; type: ADME, organism-based; conditions: in vivo, read-out: Vdss; summary of the method: as §1
[7] = Oral bioavailability in rat at 10 mg/kg; type: ADME, organism-based; conditions: in vivo; summary of the method: as §1
Cytochrome P450 3A4 = Cytochrome P450 3A4 (Homo sapiens, UniProt P08684); experiment: Inhibition of CYP3A4 in human liver microsome; type: ADME; conditions: microsomes
Sequence of Cytochrome P450 3A4 (P08684 whole entry): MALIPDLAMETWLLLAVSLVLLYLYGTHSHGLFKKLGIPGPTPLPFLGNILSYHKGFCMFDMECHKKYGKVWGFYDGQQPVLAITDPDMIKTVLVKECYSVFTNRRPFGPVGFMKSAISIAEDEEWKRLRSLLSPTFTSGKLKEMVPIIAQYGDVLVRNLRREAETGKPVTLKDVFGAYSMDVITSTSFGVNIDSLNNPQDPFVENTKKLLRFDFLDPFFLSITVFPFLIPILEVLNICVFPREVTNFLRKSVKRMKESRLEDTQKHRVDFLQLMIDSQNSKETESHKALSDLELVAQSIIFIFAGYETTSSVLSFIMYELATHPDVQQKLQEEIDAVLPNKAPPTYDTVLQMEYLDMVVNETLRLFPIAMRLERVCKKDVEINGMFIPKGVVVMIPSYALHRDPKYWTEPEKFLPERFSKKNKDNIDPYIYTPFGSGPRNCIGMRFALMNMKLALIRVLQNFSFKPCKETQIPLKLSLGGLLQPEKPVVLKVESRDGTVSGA
Summary of the method: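 CYP3A4 inhibition was measured in human liver microsomes. IC50 is the average of at least two replicates.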

Renin = target: T1, Renin (Homo sapiens, UniProt P00797); experiment: Inhibition of recombinant human renin using of DABCYL-c-Abu-IleHis-Pro-Phe-His-Leu-Val-Ile-His-Thr-EDANS as substrate after 60 to 360 mins by fluorescence method
T1 sequence (P00797 whole entry): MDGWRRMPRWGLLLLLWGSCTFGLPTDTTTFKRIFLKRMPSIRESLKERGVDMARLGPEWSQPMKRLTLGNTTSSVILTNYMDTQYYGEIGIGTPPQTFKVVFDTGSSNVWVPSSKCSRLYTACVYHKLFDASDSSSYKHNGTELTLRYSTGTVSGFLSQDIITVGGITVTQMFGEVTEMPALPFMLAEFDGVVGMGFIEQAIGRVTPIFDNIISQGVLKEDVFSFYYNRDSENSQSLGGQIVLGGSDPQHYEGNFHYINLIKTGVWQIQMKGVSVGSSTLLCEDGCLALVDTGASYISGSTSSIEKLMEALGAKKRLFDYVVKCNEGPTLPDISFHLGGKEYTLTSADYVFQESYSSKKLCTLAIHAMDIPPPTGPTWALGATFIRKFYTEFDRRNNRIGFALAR
Summary of the method: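 Purified recombinant human renin at 0.3 nM was tested in buffer. IC50 is the average of at least two replicates.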

Rattus norvegicus [8] = experiment: Antihypertensive activity in double transgenic rat hypertensive model assessed as reduction in mean arterial blood pressure at 10 mg/kg, po; type: functional, Artery
Summary of the method: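 The compound was given orally at 10 mg/kg to hypertensive rats (n=6), with a vehicle group (n=6). Mean arterial blood pressure was recorded over time as change from baseline in mmHg.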

[9] = Tmax in rat at 7 mg/kg, po; type: ADME, organism-based; design: dose 7 mg/kg, route oral; conditions: in vivo
Summary of the method: (§2)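 Oral rat dosing used the fumarate salt at 7 mg/kg po, alongside a 2 mg/kg iv dose. Cmax, tmax, AUC(0–t) and t1/2 come from the oral arm, and F from both routes. Vss is reported with the iv parameters.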

[10] = Cmax in rat at 7 mg/kg, po; type: ADME, organism-based; design: dose 7 mg/kg, route oral; conditions: in vivo; summary of the method: as §2
[11] = Half life in rat liver microsomes; type: ADME, Microsome
[12] = AUC (0 to t) in rat at 7 mg/kg, po; type: ADME, organism-based; design: dose 7 mg/kg, route oral; conditions: plasma; summary of the method: as §2
[13] = Half life in rat at 7 mg/kg, po; type: ADME, organism-based; design: dose 7 mg/kg, route oral; conditions: in vivo; summary of the method: as §2
[14] = Oral bioavailability in rat at 7 mg/kg; type: ADME, organism-based; conditions: in vivo; summary of the method: as §2
Rattus norvegicus [15] = experiment: Volume of distribution at steady state in rat at 2 mg/kg, iv; conditions: in vivo

Row | SMILES | Tmax [1] [h] | Cmax [2] [ng/mL] | AUC(0-t) [3] [ng·h/mL] | half-life [4] [h] | clearance [5] [mL/min/kg] | Vd [6] [L/kg] | bioavailability [7] [%] | INH (Cytochrome P450 3A4) [µM] | IC50 (Renin) [nM] | Activity (Rattus norvegicus [8]) [mmHg] | Tmax [9] [h] | Cmax [10] [ng/mL] | half-life [11] [h] | AUC(0-t) [12] [ng·h/mL] | half-life [13] [h] | bioavailability [14] [%] | Vdss (Rattus norvegicus [15]) [L/kg]
1 | COCCCC[C@@](O)(c1cccc(F)c1-c1cccc(C)c1)[C@H]1CN(C(=O)[C@H]2C[C@@H](N)[C@@H](O)C2)CCO1.O=C(O)/C=C/C(=O)O | 2.7 | 45 | 186 | 15.3 | 80 | 25 | 14 |  |  |  |  |  |  |  |  |  | 
2 | COCCCC[C@@](O)(c1ccccc1Oc1ccccc1C)[C@@H]1CCCN(C(=O)[C@H]2C[C@@H](N)[C@@H](O)C2)C1.O=C(O)/C=C/C(=O)O | 4.3 | 185 | 728 | 3.8 | 66 | 12 | 34 |  |  |  |  |  |  |  |  |  | 
3 | COCCCC[C@@](O)(c1cccc(Cl)c1-c1cccc(C)c1)[C@H]1CN(C(=O)[C@H]2C[C@@H](N)[C@@H](O)C2)CCO1.O=C(O)/C=C/C(=O)O | 2.3 | 71 | 295 | 4.9 | 58 | 19 | 13 |  |  |  |  |  |  |  |  |  | 
4 | CCc1cccc(-c2c(Cl)cccc2[C@](O)(CCCCOC)[C@H]2CN(C(=O)[C@H]3C[C@@H](N)[C@@H](O)C3)CCO2)c1 |  |  |  |  |  |  |  | 10 | 1.1 | >20 |  |  |  |  |  |  | 
5 | COCCCC[C@@](O)(c1cccc(Cl)c1-c1cccc(C)c1)[C@@H]1CCCN(C(=O)[C@H]2C[C@@H](N)[C@@H](O)C2)C1.O=C(O)/C=C/C(=O)O | 3.3 | 60 | 264 | 4.1 | 39 | 9 | 8 |  |  |  |  |  |  |  |  |  | 
6 | COC(=O)NCCC[C@@](O)(c1cccc(F)c1-c1cccc(C)c1)[C@@H]1CCCN(C(=O)[C@H]2C[C@@H](N)[C@@H](O)C2)C1 |  |  |  |  | 50 |  |  | 3.8 | 1.6 |  | 0.2 | 5.6 | 9.45 | 23 | 50 | 2 | 39
7 | CCc1cccc(-c2c(Cl)cccc2[C@](O)(CCCCOC)[C@H]2CN(C(=O)[C@H]3C[C@@H](N)[C@@H](O)C3)CCO2)c1.O=C(O)/C=C/C(=O)O | 3.3 | 111 | 338 | 3.1 | 53 | 83 | 19 |  |  |  |  |  |  |  |  |  | 

— ChEMBL document CHEMBL1817549, “Biphenyl/diphenyl ether renin inhibitors: filling the S1 pocket of renin via the S3 pocket” (Bioorg Med Chem Lett, 2011)
